Here are results for five compounds from ChEMBL document CHEMBL1649122, “Abc1p is a multidrug efflux transporter that tips the balance in favor of innate azole resistance in Candida krusei” (2009).

What all share (conditions): Pichia kudriavzevii
For test [1], the target named is ATP binding cassette transporter Abc1p (Issatchenkia orientalis) (UniProt Q09GQ4). Briefly: Inhibition of Candida krusei B2399 Abc1p assessed as reduction of fluconazole MIC at 2.5 ug/ml after 48 hrs by checkerboard susceptibility assay. An outline of the steps: (§1)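 Checkerboard liquid microdilution in CSM (pH 7.0). FLC or ITC MICs of AD/CkABC1g or C. krusei B2399 were measured across a range of milbemycin concentrations. Interaction was expressed as fractional inhibitory concentration index (FICI).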

Test [2] shares this target. Put plainly: Inhibition of Candida krusei Abc1g expressed in Saccharomyces cerevisiae isolate ADdelta assessed as reduction of itraconazole MIC at 2.5 ug/ml after 48 hrs by checkerboard susceptibility assay. The method, boiled down:
as §1

Test [3] has the same target. Briefly: Inhibition of Candida krusei B2399 Abc1p assessed as reduction of itraconazole MIC at 1 ug after 48 hrs by agarose diffusion assay.
Test [4] shares this target. Briefly: Inhibition of Candida krusei IF011 Abc1p assessed as reduction of itraconazole MIC at 1 ug after 48 hrs by agarose diffusion assay.
Test [5] shares this target. Briefly: Inhibition of Candida krusei B2399 Abc1p assessed as reduction of itraconazole MIC at 2.5 ug/ml after 48 hrs by checkerboard susceptibility assay. The method, boiled down:
as §1

Test [6] has the same target. Briefly: Inhibition of Candida krusei Abc1p expressed in Saccharomyces cerevisiae isolate AD assessed as reduction of itraconazole MIC at 1 ug after 48 hrs by agarose diffusion assay.
Test [7] shares this target. Briefly: Inhibition of Candida krusei Abc1g expressed in Saccharomyces cerevisiae isolate ADdelta assessed as reduction of fluconazole MIC at 2.5 ug/ml after 48 hrs by checkerboard susceptibility assay. The method, boiled down: as §1

Molecules are shown by their SMILES. Active and inactive are the calls of the source. No cut-off for these calls is given here.

For `C/C=C(\C)C(=O)OCC1=C[C@H]2C(=O)O[C@H]3C[C@@H](C/C=C(\C)C[C@@H](C)/C=C/C=C4\CO[C@H]([C@@H]1O)[C@@]42O)O[C@@]1(CC[C@H](C)[C@@H](C)O1)C3`, the MIC in test [1] is 64 µg/mL; in test [5], 0.125 µg/mL. Also, the result in test [2], in test [3], in test [4], in test [6] and in test [7] was Active.
Take `CC(C)=CC(=O)OCC1=C[C@H]2C(=O)O[C@H]3C[C@@H](C/C=C(\C)C[C@@H](C)/C=C/C=C4\CO[C@H]([C@@H]1O)[C@@]42O)O[C@@]1(CC[C@H](C)[C@@H](C)O1)C3`: the result in test [3], in test [4] and in test [6] was Active.
As for `CC1=C[C@H]2C(=O)O[C@H]3C[C@@H](C/C=C(\C)C[C@@H](C)/C=C/C=C(\C)[C@]2(O)[C@H](O)[C@@H]1O)O[C@@]1(CC[C@H](C)[C@@H](C)O1)C3`, the outcome in test [1], in test [2], in test [3], in test [4], in test [5] and in test [6] was Active. Also, in test [7], the result was Active.
On to `CO[C@@H]1C(C)=C[C@H]2C(=O)O[C@H]3C[C@@H](C/C=C(\C)C[C@@H](C)/C=C/C=C(\CO)[C@]2(O)[C@@H]1O)O[C@@]1(CC[C@H](C)[C@@H](C)O1)C3`, for which the outcome in test [3], in test [4] and in test [6] was Active.
On to `CO[C@@H]1C(CO)=C[C@H]2C(=O)O[C@H]3C[C@@H](C/C=C(\C)C[C@@H](C)/C=C/C=C4\CO[C@H]1[C@@]42O)O[C@@]1(CC[C@H](C)[C@@H](C)O1)C3`, for which the result in test [3], in test [4] and in test [6] was Active.
